The record followed here is article PMC6585414 (Infection and Drug Resistance, 2019).

No end group written: not given here.

Data set [1] is described as follows: Serum biochemical factors after intraperitoneal injection. Type of data set: in vivo, mouse. Conditions: blood 48 h after the injection, mean ± standard deviation. Summed up: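 Mice given PBS (control) or peptide at 50 or 100 μg/mouse by single ip injection (100 μL/mouse). Blood (0.2 mL) drawn 48 h later and serum GPT, GOT, total bilirubin and uric acid quantified. Five mice per group. Data shown as mean ± SD, compared by ANOVA, p<0.05 taken as significant.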

Data set [2] relates to human embryonic kidney cells (HEK-293). Kind of data set: MTT cytotoxicity assay. The data set is classed as cell-based. Particulars: 1.56–50 μg/mL, 48 h, 37°C, in words (Figure 6). Summed up:
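HEK-293 cells seeded fresh at 1×10^5 cells/well, exposed to twofold serial peptide dilutions (1.56–50 μg/mL) at 37°C in 5% CO2 for 48 h. MTT (5 mg/mL stock, 10 μL) then added for 4 h. Formazan dissolved in 100% DMSO, absorbance read at 575 nm, percentage viable cells derived. Triplicate, three independent repeats, mean ± SD.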

On to “FFHHIFRGIVHVGKTKHRLVTG-NH2 [I16K-piscidin-1]”, for which, in data set [1] (50 μg/mouse ip), the “Serum level of GOT” value stood at 8.88±0.86 U/L, the “Serum level of GPT” value is given as 6.43±0.86 U/L, the “Serum level of TBIL” value turned out to be 0.20 ± 0.05 mg/dL and the “Serum level of UA” value worked out at 0.41 ± 0.11 mg/dL. Further, the “Serum level of GOT” value in data set [1] (100 μg/mouse ip) is 8.53±1.15 U/L. Also, the “Cytotoxic activity against HEK-293” value in data set [2] is on record as “lowest activity against HEK-293 cells compared to other peptides”.

As for “FFHHIFRGIVHVGKTIHRLVTG-NH2 [Piscidin-1, reference compound]”, in data set [1] (50 μg/mouse ip), the “Serum level of GOT” value was found to be 9.48±1.06 U/L, the “Serum level of GPT” value came out at 5.83±0.52 U/L, the “Serum level of TBIL” value is 0.19 ± 0.04 mg/dL and the “Serum level of UA” value stood at 0.45 ± 0.06 mg/dL. Also, in data set [1] (100 μg/mouse ip), the “Serum level of GOT” value is 10.64±0.97 U/L, the “Serum level of GPT” value is 4.62±0.42 U/L, the “Serum level of TBIL” value is 0.27 ± 0.07 mg/dL and the “Serum level of UA” value stood at 0.53 ± 0.08 mg/dL. Besides, the “Cytotoxic activity against HEK-293” value in data set [2] is “highest cytotoxic activity”.

As for “FFHHIFRGAVHVGKTIHRLVTG-NH2 [I9A-piscidin-1]”, in data set [1] (50 μg/mouse ip), the “Serum level of GOT” value is given as 8.96±1.12 U/L, the “Serum level of GPT” value stood at 6.67±0.47 U/L, the “Serum level of TBIL” value amounted to 0.21 ± 0.06 mg/dL and the “Serum level of UA” value is 0.42 ± 0.07 mg/dL. Further, in data set [1] (100 μg/mouse ip), the “Serum level of GOT” value is 10.86±1.07 U/L, the “Serum level of GPT” value turned out to be 7.17±0.37 U/L, the “Serum level of TBIL” value turned out to be 0.51 ± 0.09 mg/dL and the “Serum level of UA” value is 0.87 ± 0.09 mg/dL.

On to “FFHHIFRGKVHVGKTIHRLVTG-NH2 [I9K-piscidin-1]”, for which, in data set [1] (50 μg/mouse ip), the “Serum level of GOT” value is on record as 9.27±0.78 U/L, the “Serum level of GPT” value was 6.26±0.22 U/L, the “Serum level of TBIL” value was 0.18 ± 0.07 mg/dL and the “Serum level of UA” value was 0.43 ± 0.05 mg/dL. Besides, in data set [1] (100 μg/mouse ip), the “Serum level of GOT” value is listed as 10.32±0.88 U/L, the “Serum level of GPT” value was determined as 6.86±0.82 U/L, the “Serum level of TBIL” value came out at 0.48 ± 0.10 mg/dL and the “Serum level of UA” value came out at 0.81 ± 0.07 mg/dL.

As to “FFHHIFRGIVHVGKTAHRLVTG-NH2 [I16A-piscidin-1]”, in data set [1] (50 μg/mouse ip), the “Serum level of GOT” value is listed as 9.22±0.90 U/L, the “Serum level of GPT” value came to 5.92±1.10 U/L, the “Serum level of TBIL” value was 0.20 ± 0.04 mg/dL and the “Serum level of UA” value was 0.39 ± 0.12 mg/dL. In data set [1] (100 μg/mouse ip), the “Serum level of GOT” value amounted to 11.08±0.94 U/L, the “Serum level of GPT” value is 7.33±1.10 U/L, the “Serum level of TBIL” value was found to be 0.53 ± 0.08 mg/dL and the “Serum level of UA” value stood at 0.77 ± 0.14 mg/dL.
